Consider 15 compounds from PubChem BioAssay.

Activity calls are given as the source filed them.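 How the source made its calls, unless noted: active means inhibition at or above 50% at 10 µM; inactive means inhibition below 50%.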

A short description of assay [1]: inhibitors of TNFa-induced NFkB p65 translocation, primary screen, imaging, HUVEC, MLSMR starter and 10KST1 sets (AID 438;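 active means inhibition above 20% together with a positive visual image hit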;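 further: compound added about 3h40 before a 20 min TNFalpha stimulation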;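 on inhibition: signal is the nuclear over cytoplasmic p65 intensity ratio per well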). The conditions noted are these: HUVEC TNFa-induced p65 nuclear translocation; cell count: measured here: nuclei count (cytotoxicity indicator), at 2.08 µM; inhibition: at 2 µM, stronger effect = higher value, 0% TNFa-plus-vehicle, 100% no-TNFa wells.
Assay [2] can be described thus: inhibitors of mutant huntingtin aggregation, primary screen, imaging, exon1htt(103Q)mCFP cells, high-content imaging (AID 483;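 active means visual image review flags a hit and inhibition of aggregation exceeds 20%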;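 further: compound exposure lasted 3 days before fixation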;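 on nuclei count: percent of the per-plate median nuclei count of sample wells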). The conditions noted are these: exon1htt(103Q)mCFP cell line, aggregate imaging, at 2 µM; inhibition of aggregation: stronger effect = higher value; nuclei count: measured here: cell count, toxicity.
Assay [3] can be described thus: inhibitors of E-selectin induction by TNFa, primary screen, imaging, HUVEC, immunofluorescence, MLSMR starter and 10KST1 sets (AID 487;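 active means visually confirmed hit in the image check and inhibition above 20%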;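 on inhibition: signal is fraction of cell area covered by stained E-selectin grains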;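 on nuclei count: 100% = median nuclei count of all wells on the same plate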). The conditions noted are these: HUVEC TNFalpha-induced E-selectin immunofluorescence imaging, at 2 µM; inhibition: stronger effect = higher value; nuclei count: measured here: cell number, toxicity.
Assay [4] concerns the target Voltage-gated potassium channel subunit beta-2 (Rattus norvegicus) (UniProt P62483). In words: KvBeta enzyme negative modulators, primary screen, biochemical, NADPH fluorescence (AID 622;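 active means fluorescence slope higher than the sample average by over 3 SD, cut at about -0.22 in these data, passing the limit was not always enough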;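 further: slope of raw intensity against log time taken from 70 to 1610 s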). The conditions noted are these: recombinant KvBeta, 4-cyanobenzaldehyde reduction, at 10 µM, stronger effect = higher value.
For assay [5] the target is unchanged. As to the kind of experiment: KvBeta positive modulators, primary screen, biochemical, NADPH fluorescence (AID 623;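 active means NADPH fluorescence slope more negative than the mean of all samples by about 3 SD, 99.7% confidence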;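 further: fluorescence intensity change per second fitted from 20 to 320 s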). To be noted: Recombinant KvBeta, NADPH fluorescence decrease slope, 10 min; at 10 µM; stronger effect = lower value.
Assay [6] has as its target Muscarinic acetylcholine receptor M4 (Homo sapiens) (UniProt P08173). In words: compounds altering M4/GIRK thallium flux, either direction, primary screen, M4 allosteric agonist project, cell-based, HEK293 M4/GIRK, BTC-AM (AID 625;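 active means fluorescence slope after compound addition differing from the mean of all tested samples at 99.7% confidence, mostly higher but some lower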;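 further: thallium influx through GIRK channels coupled to M4 in HEK293 cells with BTC-AM dye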). The conditions noted are these: at 10 µM, actives lie on both sides. A digest of the protocol:
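Assay system: HEK293 cells with M4 receptor and GIRK channels / Controls: carbachol and DMSO controls / Schedule: 1 h dye loading, 2 min kinetic read / Technique: kinetic fluorescence with BTC-AM dye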

A short description of assay [7]: inhibitors of Sendai virus-induced IRF3 signaling, primary screen, TLR/RLR signaling modifier project, cell-based, Sendai virus stimulus, luciferase, 10K MLSCN set (AID 602276).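 Further: firefly luciferase from ISG56 promoter only with Renilla not read in this screen; 0% = Sendai virus plus DMSO and 100% = medium plus DMSO without virus.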 To be noted: HEK293 RL24 IRF3 luciferase reporter, at 10 µM, stronger effect = higher value.
Assay [8] is described as follows: inhibitors of poly I:C-induced TLR3 signaling, primary screen, cell-based, poly I:C stimulus, luciferase, 10K MLSCN set (AID 602277;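 active means inhibition of the reporter signal at or above 50%; inactive means inhibition below 50%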). The conditions noted are these: HEK293-TLR3 RL24 IRF3 luciferase reporter, at 10 µM, stronger effect = higher value. (In a reporter assay the amount or activity of a reporter protein is the signal.)

The inhibition is the drop in the measured response relative to a control, in per cent.

Sequence of Voltage-gated potassium channel subunit beta-2 (Rattus norvegicus) (P62483 whole entry, looked up): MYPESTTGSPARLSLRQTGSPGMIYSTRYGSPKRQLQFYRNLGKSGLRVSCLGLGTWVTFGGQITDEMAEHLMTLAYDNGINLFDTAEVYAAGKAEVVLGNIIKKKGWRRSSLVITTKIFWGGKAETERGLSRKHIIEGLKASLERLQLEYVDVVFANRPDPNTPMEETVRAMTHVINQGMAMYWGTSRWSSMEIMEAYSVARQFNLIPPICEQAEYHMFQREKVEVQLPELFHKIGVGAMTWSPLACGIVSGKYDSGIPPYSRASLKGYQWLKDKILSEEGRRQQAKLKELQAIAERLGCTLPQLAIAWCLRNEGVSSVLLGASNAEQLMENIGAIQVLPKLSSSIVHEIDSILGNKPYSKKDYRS
Sequence of Muscarinic acetylcholine receptor M4 (Homo sapiens) (P08173 whole entry, looked up): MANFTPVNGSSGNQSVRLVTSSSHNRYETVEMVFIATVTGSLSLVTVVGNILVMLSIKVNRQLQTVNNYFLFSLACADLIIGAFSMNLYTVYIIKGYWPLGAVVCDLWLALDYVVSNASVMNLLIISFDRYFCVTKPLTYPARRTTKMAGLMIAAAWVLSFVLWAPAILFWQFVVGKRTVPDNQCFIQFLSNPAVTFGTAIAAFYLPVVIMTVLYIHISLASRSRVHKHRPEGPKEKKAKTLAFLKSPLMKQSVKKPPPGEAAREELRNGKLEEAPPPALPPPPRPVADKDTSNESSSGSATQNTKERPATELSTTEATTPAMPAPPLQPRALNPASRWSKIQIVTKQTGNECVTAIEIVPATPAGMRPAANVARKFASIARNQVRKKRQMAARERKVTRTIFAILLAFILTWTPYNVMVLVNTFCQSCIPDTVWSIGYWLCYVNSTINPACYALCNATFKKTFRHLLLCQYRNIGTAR

As for `CC(C)(C)n1nnnc1C(c1cccc(C#N)c1)N1CCC(Cc2ccccc2)CC1` (stereo not given), the cell count in assay [1] stood at 613. In addition, the inhibition in assay [1] is -13.9% (inactive); in assay [3] it was -8% (inactive); in assay [7] it was 25.2% (inactive); in assay [8], 36.8% (inactive). Also, in assay [2], the inhibition of aggregation is 30.1% (inactive). Moreover, the nuclei count in assay [2] came to 81.1%; in assay [3] it was 128%. Besides, the fluorescence slope was -0.571 (inactive) in assay [4] and 0.00477 (inactive) in assay [6]. The NADPH fluorescence slope in assay [5] was -3.4e-05 (inactive).

Take `O=C(Cn1cccc1)N1CCN(C(c2ccccc2)c2ccccc2)CC1`: in assay [1], the cell count amounted to 337. Besides, the inhibition is -8.9% (inactive) in assay [1], -52.8% (inactive) in assay [3], 13.3% (inactive) in assay [7] and 22% (inactive) in assay [8]. For the same compound, the inhibition of aggregation in assay [2] was -11.9% (inactive). Moreover, the values for the nuclei count in assay [2] and in assay [3] were 110% and 107%, respectively. Also, the fluorescence slope in assay [4] is -0.213 (inactive); in assay [6], 0.00614 (inactive). Also, the NADPH fluorescence slope in assay [5] is -1.1e-05 (inactive).

Take `COC(=O)c1cccc(S(=O)(=O)N2CCN(c3nc4ccccc4s3)CC2)c1`: the cell count in assay [1] stood at 299. The inhibition in assay [1] was -5% (inactive); in assay [3], -24.1% (inactive); in assay [7], 1.3% (inactive); in assay [8] it was 8.61% (inactive). For the same compound, the inhibition of aggregation in assay [2] was 6.2% (inactive). Also, the nuclei count is 96.3% in assay [2] and 80.7% in assay [3]. The fluorescence slope is -0.539 (inactive) in assay [4] and 0.00622 (inactive) in assay [6]. Besides, the NADPH fluorescence slope in assay [5] is 1.2e-05 (inactive).

Consider `CN1C(=O)CSc2ccc(NC(=O)N3CCN(c4ccccn4)CC3)cc21`, for which the cell count in assay [1] came to 589. Besides, the inhibition in assay [1] was -16.4% (inactive); in assay [3], -57.6% (inactive); in assay [7] it was -6.76% (inactive); in assay [8] it was 21.6% (inactive). The inhibition of aggregation in assay [2] was -49% (inactive). Moreover, the nuclei count amounted to 76.7% in assay [2] and 112% in assay [3]. Also, the fluorescence slope in assay [4] was -0.455 (inactive); in assay [6] it was 0.00601 (inactive). Besides, in assay [5], the NADPH fluorescence slope was 8e-05 (inactive).

Consider `O=C(COc1ccccc1)NCCSCc1ccco1`, for which the cell count in assay [1] was 599. The inhibition in assay [1] is -59.2% (inactive); in assay [3], -71.2% (inactive); in assay [7], -1.72% (inactive); in assay [8] it was -10.5% (inactive). In assay [2], the inhibition of aggregation is -13.8% (inactive). For the same compound, the nuclei count turned out to be 115% in assay [2] and 116% in assay [3]. In addition, the results for the fluorescence slope in assay [4] and in assay [6] were -0.271 (inactive) and 0.00726 (inactive), respectively. Also, the NADPH fluorescence slope in assay [5] was -2e-05 (inactive).

As for `CCCCN(CC)S(=O)(=O)N1CCC(C(=O)NCc2ccc(F)cc2)CC1`, the cell count in assay [1] is 705. Moreover, the inhibition was -6.9% (inactive) in assay [1], -8% (inactive) in assay [3], 12.4% (inactive) in assay [7] and 15.9% (inactive) in assay [8]. In addition, the inhibition of aggregation in assay [2] was -1.2% (inactive). For the same compound, the nuclei count in assay [2] came to 96.5%; in assay [3], 113%. Further, the results for the fluorescence slope in assay [4] and in assay [6] were -0.594 (inactive) and 0.00507 (inactive), respectively. In addition, the NADPH fluorescence slope in assay [5] was -2.1e-05 (inactive).

Take `COc1ccccc1-c1nnc2sc(-c3ccc(N(C)C)cc3)nn12`: the cell count in assay [1] came to 695. Further, the inhibition is -11.2% (inactive) in assay [1], -217% (inactive) in assay [3], 37.1% (inactive) in assay [7] and 87.1% (active) in assay [8]. In assay [2], the inhibition of aggregation was -34.9% (inactive). Further, the figures for the nuclei count in assay [2] and in assay [3] were 1.9% and 107%, respectively. The fluorescence slope in assay [4] was -0.517 (inactive); in assay [6] it was 0.00532 (inactive). The NADPH fluorescence slope in assay [5] is 1.2e-05 (inactive).

Take `CCOc1ccc2cc(C#N)c(SCC(=O)N3CCOCC3)nc2c1`: the cell count in assay [1] amounted to 386. Moreover, the inhibition was 1% (inactive) in assay [1], -46.6% (inactive) in assay [3], -22.4% (inactive) in assay [7] and -67% (inactive) in assay [8]. Also, the inhibition of aggregation in assay [2] is 11.7% (inactive). In addition, the nuclei count is 97.9% in assay [2] and 90.7% in assay [3]. In addition, the fluorescence slope in assay [4] is -0.487 (inactive); in assay [6] it was 0.00448 (inactive). Further, in assay [5], the NADPH fluorescence slope was -2.5e-05 (inactive).

On to `CCCCNC(=O)Nc1ccnn1C1CCCCC1`, for which the cell count in assay [1] came to 909. Further, the inhibition in assay [1] is -7.5% (inactive); in assay [3], -34.1% (inactive); in assay [7], 17% (inactive); in assay [8], 18.1% (inactive). The inhibition of aggregation in assay [2] is -8.6% (inactive). Moreover, the results for the nuclei count in assay [2] and in assay [3] were 100% and 105%, respectively. In addition, the fluorescence slope in assay [4] was -0.56 (inactive); in assay [6] it was 0.0186 (active). For the same compound, in assay [5], the NADPH fluorescence slope was -1.6e-05 (inactive).

In the case of `OCC#CCSc1nnc(-c2ccccc2Br)o1`, the cell count in assay [1] was determined as 390. For the same compound, the inhibition in assay [1] is -5.2% (inactive); in assay [3] it was -111% (inactive); in assay [7], -9.39% (inactive); in assay [8], -45.2% (inactive). The inhibition of aggregation in assay [2] is -3.5% (inactive). Also, the results for the nuclei count in assay [2] and in assay [3] were 110% and 132%, respectively. Moreover, the fluorescence slope in assay [4] was -0.515 (inactive); in assay [6] it was 0.00341 (inactive). Moreover, the NADPH fluorescence slope in assay [5] was -0.000137 (inactive).

For `O=c1c(F)cn(C2CCCO2)c(=O)n1Cc1c(F)cccc1Cl` (stereo not given), in assay [1], the cell count amounted to 738. Also, the inhibition in assay [1] was -7.1% (inactive); in assay [3] it was -114% (inactive); in assay [7], 5.15% (inactive); in assay [8], 13.2% (inactive). In assay [2], the inhibition of aggregation is -9.4% (inactive). The values for the nuclei count in assay [2] and in assay [3] were 103% and 140%, respectively. Further, the fluorescence slope in assay [4] was -0.549 (inactive); in assay [6] it was 0.00479 (inactive). In assay [5], the NADPH fluorescence slope is -1.3e-05 (inactive).

As to `CCOC(=O)c1[nH]c(C)c(C(=O)Nc2cc(OC)ccc2OC)c1C`, in assay [1], the cell count was 671. Further, the inhibition in assay [1] is -5.9% (inactive); in assay [3] it was -153% (inactive); in assay [7], 30.4% (inactive); in assay [8], 51.4% (active). Besides, the inhibition of aggregation in assay [2] was -3.7% (inactive). For the same compound, the nuclei count in assay [2] stood at 2.5%; in assay [3], 111%. Further, the values for the fluorescence slope in assay [4] and in assay [6] were -0.415 (inactive) and 0.00644 (inactive), respectively. Moreover, the NADPH fluorescence slope in assay [5] is 4.7e-05 (inactive).

Consider `Cc1ccc(Nc2cc(C)nc3nnnn23)cc1`, for which the cell count in assay [1] came to 415. For the same compound, the inhibition in assay [1] is 0.6% (inactive); in assay [3] it was 29.5% (inactive); in assay [7], 7.18% (inactive); in assay [8], 6.33% (inactive). For the same compound, in assay [2], the inhibition of aggregation was 1.1% (inactive). The nuclei count in assay [2] turned out to be 100%; in assay [3], 92.2%. Besides, the fluorescence slope was -0.559 (inactive) in assay [4] and 0.00637 (inactive) in assay [6]. Also, the NADPH fluorescence slope in assay [5] is -6.9e-05 (inactive).

Consider `Cc1cc(C)c2c(=O)[nH]c(=O)n(Cc3ccccc3)c2n1`, for which the cell count in assay [1] was found to be 303. The inhibition in assay [1] is 20% (inactive); in assay [3], 0.6% (inactive); in assay [7], 16.5% (inactive); in assay [8], 27.4% (inactive). Also, in assay [2], the inhibition of aggregation was -9.7% (inactive). Besides, the results for the nuclei count in assay [2] and in assay [3] were 114% and 103%, respectively. Besides, the fluorescence slope was -0.53 (inactive) in assay [4] and 0.00637 (inactive) in assay [6]. For the same compound, the NADPH fluorescence slope in assay [5] is 2.6e-05 (inactive).

With `O=C(Cn1cnc2c(oc3ccccc32)c1=O)N1CCN(c2ccccc2)CC1`, the cell count in assay [1] worked out at 648. For the same compound, the inhibition is 10.8% (inactive) in assay [1], -78% (inactive) in assay [3], 10.1% (inactive) in assay [7] and 17.4% (inactive) in assay [8]. Moreover, the inhibition of aggregation in assay [2] is 34.2% (inactive). Moreover, the nuclei count was 95% in assay [2] and 84.4% in assay [3]. The fluorescence slope was -0.493 (inactive) in assay [4] and 0.00654 (inactive) in assay [6]. Besides, the NADPH fluorescence slope in assay [5] is 1.3e-05 (inactive).
